# Measurements: ChEMBL document CHEMBL4428028, “Novel Combretastatin-2-aminoimidazole Analogues as Potent Tubulin Assembly Inhibitors: Exploration of Unique Pharmacophoric Impact of Bridging Skeleton and Aryl Moiety” (J Med Chem, 2016)
# Calls of active or inactive are those of the source. The rule behind the calls is not given here.
# Legend:
# Ovis aries [1] = species: Ovis aries; test: Inhibition of goat brain tubulin assembly at 20 uM incubated for 10 mins by spectrophotometry
# Procedure, shortened: (§1)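 Goat brain tubulin (12 μM; glutamate-purified, >97% pure) held 10 min on ice with compound in 25 mM PIPES, 1 mM EGTA, 3 mM MgCl2, 1 M glutamate. Then 1 mM GTP added. Assembly followed at 350 nm, 37 °C, for 20 min. Three independent experiments.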
# HeLa = test: Antiproliferative activity against human HeLa cells incubated for 24 hrs by sulforhodamine B assay; assay type: functional, cell-based
# Procedure, shortened: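 HeLa cells (1 × 10⁵ cells/mL) attached 24 h in MEM with 10% FBS, 37 °C, 5% CO2. Then treated with serial dilutions, DMSO final <0.1%, for 24 h. Fixed with 50% TCA, sulforhodamine B read-out, IC50 derived. Three independent experiments.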
# MCF7 [2] = test: Antiproliferative activity against human MCF7 cells incubated for 48 hrs by sulforhodamine B assay; assay type: functional, cell-based; settings: MCF7, 48 h
# Procedure, shortened: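 MCF-7 cells (1 × 10⁵ cells/mL) attached 24 h in MEM with 10% FBS, 37 °C, 5% CO2. Exposed to serial dilutions, DMSO final <0.1%, for 48 h. TCA (50%) fixation, sulforhodamine B staining, IC50 determined. Three independent sets.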
# [3] = Binding affinity to goat brain tubulin assessed as reduction in binding of 5-(Quinolin-3-yl)-4-(3,4,5-trimethoxyphenyl)-1H-imidazol-2-amine to tubulin incubated for 15 mins by fluorescence based assay; set-up: species or system Ovis aries
# Procedure, shortened: (§2)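 Goat brain tubulin (3 μM) was preincubated with competitor (1–20 μM) in 25 mM PIPES, pH 6.8, for 15 min at 25 °C. The 2-aminoimidazole probe (6 μM) was then added for 15 min at 25 °C. Emission was recorded at 420–520 nm with excitation at 350 nm. Ki was calculated as EC50/(1 + L/Kd). Three sets were run.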
# [4] = Inhibition of goat brain tubulin assembly incubated for 10 mins by spectrophotometry; set-up: species or system Ovis aries; procedure, shortened: as §1
# Ovis aries [5] = species: Ovis aries; test: Binding affinity to goat brain tubulin at 5 and 10 uM incubated for 10 mins by fluorescence based assay
# Procedure, shortened: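 Goat brain tubulin (2 μM) incubated 10 min at 25 °C with compound (5 and 10 μM) in 25 mM PIPES, pH 6.8. Ligand fluorescence spectra recorded at 420–520 nm, excitation 350 nm. Done three times.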
# Ovis aries [6] = species: Ovis aries; test: Binding affinity to goat brain tubulin at 6 uM […] with 10 and 30 uM paclitaxel by fluorescence based assay
# Ovis aries [7] = species: Ovis aries; test: (§3) Binding affinity to goat brain tubulin incubated for 10 mins by tryptophan fluorescence quenching based assay
# Procedure, shortened: (§4)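 Goat brain tubulin (2 μM), purified with 1 M glutamate, incubated 10 min at 25 °C with compound (1–20 μM) in 25 mM PIPES, pH 6.8. Tryptophan fluorescence read with excitation 295 nm. Kd obtained by fitting ΔF = ΔFmax·L/(Kd + L). Four independent sets.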
# [8] = as §3; set-up: species or system Ovis aries; procedure, shortened: as §4
# MCF7 [9] = test: Induction of cell cycle arrest in human MCF7 cells assessed as accumulation at G2/M phase at 10 nM incubated for 24 hrs by propidium iodide staining based flow cytometry (reference value: 16%); assay type: functional
# Ovis aries [10] = species: Ovis aries; test: Binding affinity to goat brain tubulin at 6 uM incubated for 10 mins after 10 mins incubation with 10 and 30 uM vinblastine by fluorescence based assay
# MCF7 [11] = test: Induction of cell cycle arrest in human MCF7 cells assessed as accumulation at S phase at 5 nM incubated for 24 hrs by propidium iodide staining based flow cytometry (reference value: 35%); assay type: functional
# Ovis aries [12] = species: Ovis aries; test: Binding affinity to goat brain tubulin incubated for 15 mins in presence of CA-4 by fluorescence based assay
# Procedure, shortened: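 Tubulin (3 μM) preincubated with CA-4 (1–20 μM) in 25 mM PIPES, pH 6.8, 15 min at 25 °C. Then 6 μM compound added for another 15 min at 25 °C. Spectra 420–520 nm taken with excitation 350 nm. Ki from Ki = EC50/(1 + L/Kd). Three sets.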
# MCF7 [13] = test: Induction of mitotic spindle disturbance in human MCF7 cells assessed as monopolar spindle formation at 5 and 10 nM incubated for 24 hrs by immunostaining; assay type: functional, cell-based
# MCF7 [14] = test: Induction of cell cycle arrest in human MCF7 cells assessed as accumulation at G2/M phase at 5 nM incubated for 24 hrs by propidium iodide staining based flow cytometry (reference value: 16%); assay type: functional
# MCF7 [15] = test: Induction of mitosis block in human MCF7 cells at 5 and 10 uM incubated for 24 hrs by immunostaining; assay type: functional, cell-based
# Huh-7 = test: Antiproliferative activity against human HuH7 cells incubated for 24 hrs by sulforhodamine B assay; assay type: functional, cell-based; settings: Huh-7, 24 h
# Procedure, shortened: (§5)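 Cells grown in DMEM with 2.2 g/L sodium bicarbonate, 10% FBS and antibiotic–antimycotic at 37 °C under 5% CO2. Compounds were dissolved in DMSO and diluted in medium (final DMSO <0.1%). Cells were exposed to a concentration series for 24 h, fixed with 50% TCA and stained with sulforhodamine B. IC50 was derived from three independent experiments.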
# MCF7 [16] = test: Induction of cell cycle arrest in human MCF7 cells assessed as accumulation at G1 phase at 10 nM incubated for 24 hrs by propidium iodide staining based flow cytometry (reference value: 49%); assay type: functional
# MCF7 [17] = test: Induction of mitosis block in human MCF7 cells assessed as phospho-histone H3 (Ser10) staining positive cells level at 5 nM incubated for 24 hrs by immunostaining (reference value: 8 +/- 1%); assay type: functional
# Tubulin (Homo sapiens) [18] = target: T1, Tubulin (Homo sapiens) (UniProt P68371+Q9H4B7+P0DPH7+P68366+Q13509+Q71U36+P04350+Q3ZCM7+P07437+P68363+Q9BQE3+Q6PEY2+Q13885+Q9BVA1+Q9BUF5); test: Induction of interphase microtubule network depolymerization in human MCF7 cells at 5 nM incubated for 24 hrs by immunostaining method; assay type: cell-based
# MCF7 [19] = test: Induction of mitosis block in human MCF7 cells assessed as phospho-histone H3 (Ser10) staining positive cells level at 10 nM incubated for 24 hrs by immunostaining (reference value: 8 +/- 1%); assay type: functional
# Tubulin (Homo sapiens) [20] = target: T1, Tubulin (Homo sapiens); test: Induction of interphase microtubule network depolymerization in human MCF7 cells at 10 nM incubated for 24 hrs by immunostaining method; assay type: cell-based
# EMT6 = test: Antiproliferative activity against drug resistant mouse EMT6/AR1 cells incubated for 24 hrs by sulforhodamine B assay; assay type: functional, cell-based; settings: EMT6, 24 h; procedure, shortened: as §5
# Ovis aries [21] = species: Ovis aries; test: Binding affinity to goat brain tubulin incubated for 15 mins in presence of podophyllotoxin by fluorescence based assay; procedure, shortened: as §2
# MCF7 [22] = test: Induction of cell cycle arrest in human MCF7 cells assessed as accumulation at G1 phase at 5 nM incubated for 24 hrs by propidium iodide staining based flow cytometry (reference value: 49%); assay type: functional
# MDA-MB-231 [23] = test: Antiproliferative activity against human MDA-MB-231 cells incubated for 24 hrs by sulforhodamine B assay; assay type: functional, cell-based; settings: MDA-MB-231, 24 h; procedure, shortened: as §5
# Ovis aries [24] = species: Ovis aries; test: Binding affinity to goat brain tubulin at 10 uM pre-incubated for 30 mins before 50 uM CA-4 exposure for 30 mins by fluorescence based assay
# Procedure, shortened: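 Tubulin first incubated 30 min with test compound, then 30 min without or with 50 μM CA-4 or 50 μM podophyllotoxin. Read-out is fluorescence of the tubulin–compound complex.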
# MCF7 [25] = test: Induction of cell cycle arrest in human MCF7 cells assessed as accumulation at S phase at 10 nM incubated for 24 hrs by propidium iodide staining based flow cytometry (reference value: 35%); assay type: functional
# Ovis aries [26] = species: Ovis aries; test: Binding affinity to goat brain tubulin at 10 uM pre-incubated for 30 mins before 50 uM podophyllotoxin exposure for 30 mins by fluorescence based assay
# Procedure, shortened: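 Displacement assay: tubulin was first incubated with the 2-aminoimidazole ligand for 30 min. It was then incubated without or with 50 μM podophyllotoxin or 50 μM CA-4 for a further 30 min. The read-out was the drop in fluorescence of the tubulin–ligand complex.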
# MDA-MB-231 [27] = test: Inhibition of cell migration of human MDA-MB-231 cells at 50 nM by wound closure assay; assay type: functional
# Procedure, shortened: (§6)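 MDA-MB-231 cells grown to 90% confluency in 35 mm dishes and scratched with a microtip. Incubated without or with compound. Wound closure imaged at 0, 4 and 18 h and expressed as percent closure.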
# MDA-MB-231 [28] = test: Inhibition of cell migration of human MDA-MB-231 cells at 150 nM by wound closure assay; assay type: functional; procedure, shortened: as §6
# MCF7 [29] = test: Induction of cell cycle arrest in human MCF7 cells assessed as accumulation at G1 phase at 50 nM incubated for 24 hrs by propidium iodide staining based flow cytometry (reference value: 49%); assay type: functional
# MCF7 [30] = test: Induction of cell cycle arrest in human MCF7 cells assessed as accumulation at S phase at 50 nM incubated for 24 hrs by propidium iodide staining based flow cytometry (reference value: 35%); assay type: functional
# MCF7 [31] = test: Induction of cell cycle arrest in human MCF7 cells assessed as accumulation at G2/M phase at 50 nM incubated for 24 hrs by propidium iodide staining based flow cytometry (reference value: 16%); assay type: functional
smiles,measurement,setting,value
Nc1nc(-c2ccccc2)c(-c2ccccc2)[nH]1,inhibition,Ovis aries [1],inactive
same,IC50,HeLa,197 nM
same,IC50,MCF7 [2],187 nM
COc1cccc(-c2[nH]c(N)nc2-c2cc(OC)c(OC)c(OC)c2)c1,IC50,HeLa,14000 nM
same,IC50,MCF7 [2],18000 nM
COc1cc(-c2nc(N)[nH]c2-c2cccnc2)cc(OC)c1OC,IC50,HeLa,4000 nM
same,IC50,MCF7 [2],13000 nM
COc1cc(-c2nc(N)[nH]c2-c2cc(OC)c(OC)c(OC)c2)cc(OC)c1OC,IC50,HeLa,8000 nM
same,IC50,MCF7 [2],12000 nM
COc1cc(-c2nc(N)[nH]c2-c2cccc(O)c2)cc(OC)c1OC,IC50,HeLa,18000 nM
same,IC50,MCF7 [2],53000 nM
COc1ccc(-c2[nH]c(N)nc2-c2cc(OC)c(OC)c(OC)c2)cc1O,IC50,HeLa,390 nM
same,IC50,MCF7 [2],220 nM
COc1cc([C@@H]2c3cc4c(cc3[C@H](O)[C@H]3COC(=O)[C@H]23)OCO4)cc(OC)c1OC [PODOFILOX],Kd,[3],300 nM
COc1ccc(-c2[nH]c(N)nc2-c2cc(OC)c(OC)c(OC)c2)cc1,IC50,HeLa,166 nM
same,IC50,MCF7 [2],174 nM
same,IC50,[4],13000 nM
COc1cc(-c2nc(N)[nH]c2-c2cccc(N)c2)cc(OC)c1OC,IC50,HeLa,8000 nM
same,IC50,MCF7 [2],6000 nM
COc1cc(-c2nc(N)[nH]c2-c2ccc(Cl)cc2)cc(OC)c1OC,IC50,HeLa,3000 nM
same,IC50,MCF7 [2],8000 nM
COc1cc(-c2nc(N)[nH]c2-c2ccccc2)cc(OC)c1OC,IC50,HeLa,34000 nM
same,IC50,MCF7 [2],27000 nM
COc1cc(-c2nc(N)[nH]c2-c2cnc3ccccc3c2)cc(OC)c1OC,Activity,Ovis aries [5],Active
same,Activity,Ovis aries [6],Active
same,Activity,Ovis aries [7],Dose-dependent effect
same,Kd,[8],1900 nM
same,Activity,MCF7 [9],74%
same,Activity,Ovis aries [10],Active
same,IC50,HeLa,10 nM
same,Activity,MCF7 [11],25%
same,Activity,Ovis aries [12],inactive
same,Activity,MCF7 [13],Active
same,Activity,MCF7 [14],40%
same,Activity,MCF7 [15],Active
same,IC50,MCF7 [2],3 nM
same,IC50,Huh-7,335 nM
same,Activity,MCF7 [16],16%
same,Activity,MCF7 [17],15%
same,Activity,Tubulin (Homo sapiens) [18],Active
same,Activity,MCF7 [19],26%
same,Activity,Tubulin (Homo sapiens) [20],Active
same,IC50,EMT6,350 nM
same,Activity,Ovis aries [21],inactive
same,Activity,MCF7 [22],34%
same,IC50,MDA-MB-231 [23],96 nM
same,Activity,Ovis aries [24],inactive
same,Activity,MCF7 [25],10%
same,Activity,Ovis aries [26],inactive
same,inhibition at 0.05 µM,MDA-MB-231 [27],56%
same,IC50,[4],1600 nM
same,inhibition,[4]; Ovis aries,Dose-dependent effect
COc1ccc(-c2[nH]c(N)nc2-c2cc(OC)c(OC)c(OC)c2)cc1OC,IC50,HeLa,68 nM
same,IC50,MCF7 [2],71 nM
same,IC50,[4],11000 nM
COc1cc(-c2nc(N)[nH]c2-c2ccc3[nH]ccc3c2)cc(OC)c1OC,IC50,HeLa,3000 nM
same,IC50,MCF7 [2],8000 nM
COc1ccc(/C=C\c2cc(OC)c(OC)c(OC)c2)cc1O [COMBRETASTATIN A4],inhibition at 0.15 µM,MDA-MB-231 [28],52%
same,Kd,[3],680 nM
same,Activity,MCF7 [9],43%
same,Activity,MCF7 [29],14%
same,IC50,HeLa,25 nM
same,Activity,MCF7 [11],23%
same,Activity,MCF7 [30],23%
same,Activity,MCF7 [14],26%
same,IC50,MCF7 [2],18 nM
same,IC50,Huh-7,430 nM
same,Activity,MCF7 [16],41%
same,Activity,MCF7 [31],63%
same,IC50,EMT6,495 nM
same,Activity,MCF7 [22],51%
same,IC50,MDA-MB-231 [23],331 nM
same,Activity,MCF7 [25],16%
same,inhibition at 0.05 µM,MDA-MB-231 [27],8%
same,IC50,[4],1700 nM
COc1cc(-c2nc(N)[nH]c2-c2ccc(F)cc2)cc(OC)c1OC,IC50,HeLa,3400 nM
same,IC50,MCF7 [2],3000 nM
COc1cc(-c2nc(N)[nH]c2-c2ccc(N)nc2)cc(OC)c1OC,IC50,HeLa,18000 nM
same,IC50,MCF7 [2],21000 nM
